Kir21 inh = blocks the mouse Kir2.1 inward-rectifier potassium channel; AID 1672; 0.85% of 310,000 active; B-score at 10 µM; HEK293-Kir2.1, FluxOR thallium flux fluorescence; stronger effect = lower value; P35561;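 active = fluorescence ratio B-score at or below minus 3 SD of library scores, with starting-brightness B-score within 2 SD, cut at about -4.2 in these data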;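 note: channel flux triggered by added potassium and thallium sulfate stimulus; B-score of peak minus minimum fluorescence over baseline after thallium stimulus; more negative B-score means stronger Kir2.1 block with less thallium influx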
KCNK9 inh = blocks the human KCNK9 two-pore domain potassium channel. AID 488922. HEK293 KCNK9, FluxOR thallium flux fluorescence; stronger effect = lower value. 1.2% of 310,000 active. B-score at 10 µM. Q9NPC2;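 active = ratio B-score over 3 SD below the library mean, with starting fluorescence within 5 SD of its mean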;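 note: negative B-score means less thallium flux so channel inhibition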
KCNK3 block = human KCNK3 channel inhibition, primary screen | CHO-KCNK3 thallium flux, FluxOR fluorescence; stronger effect = lower value | O14649 | 0.84% of 340,000 active | B-score at 10 µM;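 active = B-score under library mean minus 4 SD, starting fluorescence ratio at most library mean plus 5 SD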;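 note: more negative B-score means stronger inhibition of thallium flux through KCNK3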
KCNQ1 act = potentiators or activators of human KCNQ1 potassium channel | P51787 | CHO-K1 KCNQ1, thallium flux FluxOR fluorescence; stronger effect = higher value | B-score at 10 µM | 0.35% of 310,000 active | AID 2648;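 active = fluorescence ratio B-score, a plate-corrected score, at least three library SD, with initial intensity B-score within 5 SD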
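Doses: Single concentration per compound, DMSO matched to controls | Test system: KCNQ1-transfected CHO-K1 cells | Timing: 90 min dye loading and 20 min compound exposure, both at room temperature | Measured by: Kinetic FluxOR thallium fluorescence, 10-s 1-Hz baseline, 110-s post-stimulus read | Medium: Assay buffer with matched DMSO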
KCNQ1 block = human KCNQ1 channel inhibition | P51787 | CHO-K1 KCNQ1, FluxOR thallium flux fluorescence; stronger effect = higher value | B-score at 10 µM | 1.3% of 310,000 active | AID 2642;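 active = compounds whose thallium flux B-score, printed positive for inhibition, exceeds three library SD while starting fluorescence stays within three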;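 note: channel opened by potassium depolarization with thallium stimulus after 20 min compound exposure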
hERG protect = shields human hERG channel from block by proarrhythmic agents. Q12809. CHO-hERG, FluxOR thallium flux, dofetilide IC70 present. activation (rescue from dofetilide block), less the hit threshold, % at 10 µM. 0.51% of 310,000 active;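 active = activation above the mean of controls blocked by dofetilide plus 5 SD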;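 note: thallium influx through hERG after potassium depolarization seen as dye fluorescence rise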
Target sequence (Q12809 whole entry, looked up): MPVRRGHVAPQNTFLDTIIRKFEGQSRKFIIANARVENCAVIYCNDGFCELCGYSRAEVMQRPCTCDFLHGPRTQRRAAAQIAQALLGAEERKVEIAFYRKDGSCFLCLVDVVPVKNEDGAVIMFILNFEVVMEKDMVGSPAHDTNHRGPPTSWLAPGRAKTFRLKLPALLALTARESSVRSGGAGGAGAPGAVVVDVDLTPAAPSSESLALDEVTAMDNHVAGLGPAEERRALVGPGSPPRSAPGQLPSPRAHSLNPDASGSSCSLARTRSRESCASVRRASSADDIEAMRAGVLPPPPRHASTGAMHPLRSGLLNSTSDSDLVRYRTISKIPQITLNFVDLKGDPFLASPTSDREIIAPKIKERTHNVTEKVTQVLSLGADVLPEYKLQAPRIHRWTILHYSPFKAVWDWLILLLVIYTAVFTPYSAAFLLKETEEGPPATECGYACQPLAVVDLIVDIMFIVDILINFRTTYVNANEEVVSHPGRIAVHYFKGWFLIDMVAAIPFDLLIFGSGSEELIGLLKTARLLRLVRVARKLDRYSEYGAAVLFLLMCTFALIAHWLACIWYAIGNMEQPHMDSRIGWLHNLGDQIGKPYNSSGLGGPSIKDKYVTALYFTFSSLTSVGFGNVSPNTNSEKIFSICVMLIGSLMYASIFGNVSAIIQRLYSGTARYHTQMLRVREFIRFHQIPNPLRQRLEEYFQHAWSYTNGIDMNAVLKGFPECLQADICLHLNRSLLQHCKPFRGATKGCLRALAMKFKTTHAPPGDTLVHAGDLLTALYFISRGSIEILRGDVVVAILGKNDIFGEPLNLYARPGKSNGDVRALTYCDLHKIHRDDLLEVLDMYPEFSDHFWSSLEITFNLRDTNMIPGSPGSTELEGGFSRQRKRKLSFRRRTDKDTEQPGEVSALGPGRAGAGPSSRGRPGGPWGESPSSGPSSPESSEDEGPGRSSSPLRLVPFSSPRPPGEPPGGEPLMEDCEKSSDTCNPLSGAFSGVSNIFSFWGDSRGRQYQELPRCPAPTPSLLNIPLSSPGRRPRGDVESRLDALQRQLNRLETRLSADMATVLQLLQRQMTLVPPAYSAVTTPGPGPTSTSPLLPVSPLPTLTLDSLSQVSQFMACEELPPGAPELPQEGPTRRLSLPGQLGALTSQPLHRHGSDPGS
KCNK9 block conf = confirmation of human KCNK9 potassium channel inhibitors; shares compounds with KCNK9 inh; HEK293 KCNK9 cells, FluxOR thallium flux fluorescence; AID 492992; 43% of 4,900 active; inhibition, % at 10 µM;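 active = thallium signal inhibited by more than 5 SD of the compound-free buffer control wells, on both duplicate plates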;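 note: 0% = assay buffer control wells without compound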
Kir21 sel = selectivity of KCNK9 modulators against mouse Kir2.1; shares compounds with KCNK9 inh; Kir2.1 cells, FluxOR thallium flux fluorescence; inhibition, % at 10 µM; 4% of 4,900 active; AID 492993;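 active = thallium signal drop more than 5 SD beyond the mean of the no-compound control wells, seen in both duplicate plates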;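 note: signal is fluorescence rise after thallium addition divided by baseline fluorescence; plate controls were assay buffer only for no effect and full block by chlorpromazine control for full effect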
KCNK9 uninduced = second counter-screen for KCNK9 modulators: effect in non-induced cells. shares compounds with KCNK9 inh. non-induced KCNK9-HEK293, FluxOR thallium flux. inhibition, % at 10 µM. 40% of 4,900 active;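 active = thallium signal drop beyond 5 SD of the untreated control mean, on both duplicate plates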;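 note: plate controls were buffer only IC0 wells for no effect and SID17386958 at its maximal inhibitory level for full effect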
* = called active by the depositor; i = inactive; / = not tested or not shown. The list is not random: actives were taken first. Their share in the collection is about 3.7%.

SMILES	Kir21 inh	KCNK9 inh	KCNK3 block	KCNQ1 act	KCNQ1 block	hERG protect	KCNK9 block conf	Kir21 sel	KCNK9 uninduced
CCN1CCCc2cc(CN(CCN3CCOCC3)C(=S)Nc3cccc(Cl)c3)ccc21	0.08	i	i	i	i	-13.0	i	i	i
COc1ccc(C(=O)/C=C/c2ccc(OC)c(COc3ccccc3F)c2)cc1	1.88	-16*	i	i	i	-9.2	70.0%*	i	31.0%*
O=C(NCCc1ccc(F)cc1)c1cc2ccccc2oc1=O	0	i	i	i	i	-5.0	/	/	/
COC(=O)c1c(C)oc2ccc(N(C(=O)c3ccncc3)S(=O)(=O)c3ccccc3)cc12	-0.37	i	i	i	i	-11.7	/	/	/
COc1ccc(C(=O)C2CCCN(C(=O)c3n[nH]c4c3CCCC4)C2)cc1OC (stereo not drawn)	-0.69	i	i	i	i	-11.3	/	/	/
CC(C)C(=O)Nc1ccc(C(=O)c2ccccc2)cc1	0.08	i	i	i	i	-9.8	/	/	/
Cc1ccc(NC(=O)c2cccc(OC(F)F)c2)c(OC(F)F)c1	-1.89	-8.66*	i	i	i	-4.9	54.0%*	i	35.0%*
O=C1C2=C(CCCC2)C(=O)N1c1cccc(OCCBr)c1	0	i	i	i	i	-8.2	/	/	/
NC(=O)CCn1c2ccccc2c2ccccc21	2.62	i	i	i	i	-9.1	/	/	/
CCOC(=O)Cn1c(=NC(=O)CSC(C)=O)sc2cc(F)ccc21	-0.19	-8.6*	i	i	i	-13.1	63.0%*	i	33.0%*
CC1CCN(CCCn2c(=S)[nH]c3ccccc3c2=O)CC1	1.94	i	i	i	i	-5.7	/	/	/
CC(=O)c1cn(-c2ccc(Cl)cc2)c(=O)n(Cc2ccc(F)cc2)c1=O	0.98	i	i	i	i	-9.9	/	/	/
CN1CCN(S(=O)(=O)c2cccc(C(=O)N(C)CC(=O)Nc3ccc(F)c(F)c3F)c2)CC1	3.37	i	i	i	i	-10.9	/	/	/
Cc1[nH]n(-c2ccccc2)c(=O)c1N=Nc1ccc2c(c1)OCO2	1.42	i	i	i	i	-11.0	/	/	/
CCOC(=O)c1c(NC(=O)CCc2ccc(CC)o2)sc(C)c1C	0.1	i	i	i	i	-18.7	i	i	24.0%*
Cc1nc2ccccc2c(C)c1CC(=O)N(C)CC(=O)Nc1cccc(F)c1	0	i	i	i	i	-17.5	/	/	/
COc1ccccc1CNC(=O)c1ccccc1OCc1ccc(F)cc1	-6.52*	-8.84*	i	i	i	-14.0	70.5%*	39.0%*	28.0%*
Cc1ccc(CNC(=O)c2cn(C)c(=O)c3c2c2ccccc2n3C)o1	0.03	i	i	i	i	-9.0	/	/	/
COc1cc(C(C)=O)ccc1OCC(=O)Nc1ccccc1N1CCCCC1	0.3	i	i	i	i	-4.7	/	/	/
CCCCC(=O)Nc1cccc(NC(=O)c2ccc(Br)o2)c1	-0.81	-8.53*	i	i	i	-17.9	43.0%*	i	i
Cn1cc(CN2CCN(c3ccccc3)CC2)c2ccccc21	-2.18	i	i	i	i	-10.5	i	i	i
Cc1ccc(CO/N=C\Cc2snc(Sc3ncc(C(F)(F)F)cc3Cl)c2C#N)cc1	-0.01	i	i	i	i	-12.1	i	i	i
O=C(Nc1cccc(-c2cn3ccccc3n2)c1)c1cccs1	0.74	-8.52*	i	i	i	-24.7	52.0%*	i	i
O=C(c1cc2ccccc2o1)N1CCN(S(=O)(=O)c2ccc(F)c(F)c2F)CC1	/	/	i	/	/	/	/	/	/
O=C(Nc1ccccc1)Nc1ccc(-n2ccc(C(F)(F)F)n2)cc1	-0.18	-9.03*	i	i	6*	-18.7	48.0%*	i	i
SMILES	Kir21 inh	KCNK9 inh	KCNK3 block	KCNQ1 act	KCNQ1 block	hERG protect	KCNK9 block conf	Kir21 sel	KCNK9 uninduced
CCOc1ccc(Br)cc1S(=O)(=O)Nc1ccc(Cl)c(S(=O)(=O)N(CC)c2ccccc2)c1	-0.21	i	i	i	i	-5.5	/	/	/
CCn1c(C)cc2c(c1=O)C(c1ccccc1)C(C(=O)OC)=C(N)O2 (stereo not drawn)	-0.77	i	i	i	i	-1.9	/	/	/
O=C(NCCCc1ccc(F)cc1)C1CCC(=O)N(CC2CCCCC2)C1 (stereo not drawn)	-0.41	i	i	i	i	-5.5	/	/	/
Cc1ccc(S(=O)(=O)N2CCC[C@H]2C(=O)NC2=NCCS2)cc1	/	/	i	/	/	/	/	/	/
C/C(=N\NC(=O)c1ccn(C)n1)c1ccc(NC(=O)C2CCCC2)cc1	1.18	i	i	i	i	-7.9	/	/	/
O=S(=O)(c1cccc(S(=O)(=O)N2CCC(Cc3ccccc3)CC2)c1)N1CCOCC1	0.22	i	i	i	i	-10.3	/	/	/
CC(=O)OCc1c(C(F)(F)F)nn(C)c1Sc1ccccc1	-0.12	i	i	i	i	-12.0	/	/	/
O=C(O)c1ccc(N/N=C/C=C/c2ccc([N+](=O)[O-])o2)cc1	-1.38	i	i	i	i	-4.5	/	/	/
Cc1cccc(NC(=O)c2cc([N+](=O)[O-])ccc2NC2CCCCC2)c1	-0.05	i	i	i	i	-2.9	/	/	/
COc1ccc(NC(=O)CN(C)C(=O)CNC(=O)c2ccc(C)s2)cc1	0.32	i	i	i	i	-17.2	/	/	/
CC(CCc1ccco1)N(C)S(=O)(=O)c1csc(C(N)=O)c1 (stereo not drawn)	-1.02	i	i	i	i	-3.3	/	/	/
O=S(=O)(c1ccc(OC(F)(F)F)cc1)N1CCCC(c2ccccc2)C1 (stereo not drawn)	0.48	-11.1*	i	i	i	-3.5	i	i	i
CCn1nc(C(=O)Nc2cccc(C(F)(F)F)c2)c(Cl)c1Cl	-0.13	-8.93*	i	i	i	-7.0	46.0%*	i	28.0%*

Screening data: PubChem BioAssay, Johns Hopkins Ion Channel Center
